From PubChem
An excerpt weighted towards active compounds, which were near 4.7% of everything screened.
ADAM10 inh = inhibitors of human ADAM10. O14672. recombinant ADAM10, EDANS/DABCYL FRET peptide cleavage, 3 h. inhibition, % at 7 µM. actives 0.62% (n = 370,000);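 active means inhibition above a per-campaign cutoff equal to the mean of compounds falling between control-based bounds plus 3 SD, cut at about 20% in these data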;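 further: 0% = DMSO wells while the 100% control is not disclosed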
Target sequence (O14672 214-748 limits assumed): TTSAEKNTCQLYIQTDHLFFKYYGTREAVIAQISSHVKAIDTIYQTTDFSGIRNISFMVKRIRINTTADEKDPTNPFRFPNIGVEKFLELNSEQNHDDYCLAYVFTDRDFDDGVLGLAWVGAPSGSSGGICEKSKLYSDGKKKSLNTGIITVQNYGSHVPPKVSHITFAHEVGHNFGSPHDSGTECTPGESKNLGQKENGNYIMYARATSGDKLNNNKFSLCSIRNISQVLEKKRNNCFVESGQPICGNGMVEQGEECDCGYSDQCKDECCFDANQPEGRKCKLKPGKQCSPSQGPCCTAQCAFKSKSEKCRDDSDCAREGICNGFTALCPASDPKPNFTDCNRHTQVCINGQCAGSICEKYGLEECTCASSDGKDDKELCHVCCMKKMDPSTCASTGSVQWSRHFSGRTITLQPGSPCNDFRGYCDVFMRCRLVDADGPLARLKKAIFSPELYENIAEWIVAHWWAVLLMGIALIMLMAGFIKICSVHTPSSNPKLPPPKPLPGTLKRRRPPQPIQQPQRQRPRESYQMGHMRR
MPTP block = inhibitors of mitochondrial permeability transition pore; AID 602449; isolated mouse mitochondria, Ca2+ swelling absorbance, 30 min; actives 1.4% (n = 360,000); inhibition, % at 10 µM;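 active means inhibition of 50% or more, scaled per plate between neutral and stimulator controls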;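 further: 0% = DMSO wells given calcium and 100% = 1 mM EGTA wells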
NR3A LBD binder = modulates the human NR3A ligand-binding domain; Tm shift relative to glycine control, % at 25 µM; NR3A LBD differential scanning fluorimetry, Tm shift; 0% = protein alone, 100% = glycine-bound protein; actives 2.5% (n = 340,000);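 active means melting temperature shift of at least 10% of the positive control shift, at one fixed dose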
MT1-MMP act inh = blocks activation of human MT1-MMP; P50281; HT1080 RFP-PRO-GFP cells, GFP/RFP ratio fluorescence, overnight; percent of plate control window, DMSO zero; GFP/RFP ratio change, % at 20 µM; actives 0.061% (n = 360,000); AID 651647;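 active means GFP/RFP ratio change of at least 30% with cell ATP level not reduced by more than half and red fluorescence within 50% of control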
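Assay system: HT1080 cells carrying an RFP-PRO-GFP reporter | Dosing: Single dose of 20 µM compound, 1% DMSO final | Incubation: Cells overnight before dosing, compound overnight, 37 °C, 5% CO2 | Evaluation: GFP/RFP fluorescence ratio | Control set: DMSO and RFP-L50D-GFP cell wells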
SKN-1 inh = inhibitors of C. elegans SKN-1. C. elegans VP596 Pgst-4::GFP/RFP ratio, acrylamide-induced, 24 h. inhibition, % at 21.8 µM. actives 0.49% (n = 360,000);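 active means interference check ratio from 0.5 to 1.5 plus GFP to RFP signal ratio inhibition reaching or exceeding a fixed threshold, cut at about 30% in these data, passing the limit was not always enough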
ADAM17 inh = ADAM17 inhibition, QFRET primary screen. inhibition, % at 6.95 µM. recombinant ADAM17, EDANS/DABCYL FRET peptide cleavage. actives 0.83% (n = 370,000). AID 720648. P78536;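 active means inhibition above the mean of compounds lying between control limits plus 3 SD, set per campaign, cut at about 8.5% in these data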;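 further: 0% = DMSO-only wells as the low control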
* = called active by the depositor; . = not tested or not shown.

SMILES | ADAM10 inh | MPTP block | NR3A LBD binder | MT1-MMP act inh | SKN-1 inh | ADAM17 inh
CCc1c(C)nc2cc(-c3ccccc3)[nH]n2c1=O | -61.0 | -0.1 | 0.2 | -9.1 | 35.9* | -29.1
O=C(CCN1C(=O)C2CC=C(Cl)CC2C1=O)Nc1ccccc1O (stereo not drawn) | -1.8 | -2.6 | 10.8* | 3.0 | -4.3 | 2.4
Cc1ccc(SCc2c(C(=O)N/N=C/c3ccc4c(c3)OCO4)nnn2-c2nonc2N)cc1 | -6.6 | -1.7 | 30.8* | 6.4 | 0.8 | -0.7
C=CCN(CC(=O)NC1CCS(=O)(=O)C1)S(=O)(=O)c1ccccc1C(F)(F)F (stereo not drawn) | 4.9 | -0.5 | -1.1 | -3.3 | 2.6 | 1.2
Cc1ccc(Cn2cc(/C=N/NC(=O)Cc3nnc(NC(=O)c4ccc(C)cc4)s3)c3ccccc32)cc1 | -9.5 | -1.6 | 12.6* | -4.6 | 4.6 | -2.9
O=C(C1CCCC1)N1CCCC(Nc2ccccc2)C1 (stereo not drawn) | 3.9 | -0.7 | 0.7 | 1.4 | -2.6 | -4.3
Cn1ncc([N+](=O)[O-])c1C(=O)Nc1ccc(-c2nc3ccccc3[nH]2)cc1 | 9.2 | -1.6 | . | 15.0 | 9.3 | 1.2
Cc1cc(C(=O)N/N=C/c2ccc(-c3ccc(C)c(Cl)c3)o2)n[nH]1 | -7.9 | 4.4 | 14.6* | -0.5 | 8.6 | -4.7
O=C(O)/C(CC(=O)c1ccc(Cl)cc1)=N/Nc1ccc([N+](=O)[O-])cc1[N+](=O)[O-] | 7.7 | 3.2 | 21.1* | . | -2.1 | -0.1
COc1ccc(-c2csc(C3=C(O)CN(Cc4ccc(Cl)cc4)C3=N)n2)cc1OC | 5.4 | -2.0 | -0.1 | 9.3 | -12.9 | -4.8
O=C(NCCCN1CCCC1=O)NC1CCCCC1 | 0.3 | -0.9 | -0.2 | 12.7 | -6.6 | 2.3
CN(/N=C/c1ccc(O)cc1O)c1ncc(C(F)(F)F)cc1Cl | -2.0 | 4.4 | 25.9* | 1.5 | -0.7 | 1.5
CCOC(=O)Cc1csc(NC(=O)CSc2nnc(C3CC3)n2C)n1 | 0.4 | 21.4 | -1.5 | -6.8 | 9.2 | -2.1
COc1ccc(OC)c(NC(=O)CSc2nnc(C3CCCCC3)n2N)c1 | -9.8 | 1.2 | 14.1* | 3.9 | 9.0 | 6.3
CCOC(=O)c1c(C)c(-c2ccccc2)n(CC(=O)N2CCN(C)CC2)c1C | -0.6 | -1.6 | 1.5 | -1.5 | -3.0 | -0.8
CN1/C(=C\C(=O)c2cccc([N+](=O)[O-])c2)Sc2ccccc21 | -0.1 | 0.6 | 12.4* | 2.4 | 16.0 | -1.6
Cc1cc(NC(=O)c2sc(Nc3ccc(F)c(Cl)c3)nc2N)no1 | 2.4 | -1.8 | 23.3* | 5.7 | 16.7 | -5.1
CCOC(=O)C1CN(S(=O)(=O)c2ccc(C)cc2)c2cc(S(=O)(=O)CC)ccc2O1 (stereo not drawn) | -2.4 | 0.1 | 0.2 | 2.6 | 11.3 | -1.0
O=C(Nc1ccc(-c2noc(CCc3ccccc3)n2)cc1)c1ccco1 | 14.1 | -0.2 | -3.5 | -1.6 | 43.8* | 4.8
O=c1[nH]c(O)c(/C=C2\C=Nc3ccc(Br)cc32)[nH]1 | -2.8 | 0.0 | 41.5* | -0.7 | 15.2 | -2.1
C=CCCC(=O)Nc1ccc(Br)cn1 | -7.7 | 0.5 | -1.9 | -1.8 | 3.5 | -4.3
COc1cccc(C(=O)N2CCN(C3CCC(c4ccccc4)CC3)CC2)c1OC (stereo not drawn) | -3.2 | -1.1 | -0.2 | 1.9 | -12.6 | -7.6
Cc1ccc(Cl)c2c1=NC(=O)C=2c1[nH]c(=S)[nH]c1O | 1.1 | 4.6 | 0.4 | 5.0 | 9.5 | 4.7
COc1ccc(/C=N/Nc2ccccn2)cc1OC | 1.9 | 0.7 | 2.9 | 0.6 | 3.5 | -3.1
Fc1ccc(NC(=S)NC2CCN(Cc3ccccc3)CC2)cc1 | -2.6 | 0.4 | -0.7 | -0.3 | -3.7 | -4.2
SMILES | ADAM10 inh | MPTP block | NR3A LBD binder | MT1-MMP act inh | SKN-1 inh | ADAM17 inh
COC(=O)c1c(-c2ccccc2)noc1-c1ccccc1 | 3.9 | 1.8 | 3.0 | -3.1 | 45.4* | -0.7
O=C(N/N=C/c1ccc(OC(=O)c2ccccc2Cl)cc1)c1cc(O)cc(O)c1 | 6.4 | -0.6 | 12.6* | 4.8 | -10.3 | 1.2
Cc1occc1-c1nnc(SCC(=O)NCc2ccc(Cl)cc2)n1-c1ccccc1 | -6.0 | . | . | . | . | -2.4
Oc1ccccc1-c1nc(NCc2ccco2)c2ccccc2n1 | 11.8 | 21.8 | 13.8* | 0.2 | 1.8 | -1.1
COc1ccc2nc(NC(C)=O)sc2c1 | -0.2 | -2.2 | 0.5 | 1.9 | 1.9 | -1.2
O=C(c1cc(C2CC2)nn1-c1ccccc1)N1CCN(Cc2ccccc2)CC1 | -3.3 | 0.3 | . | 2.2 | 3.8 | 0.9
S=C(Nc1ccc2cn[nH]c2c1)Nc1ccc(Cl)cc1Cl | -29.1 | -2.0 | 12.6* | 0.0 | 14.3 | -5.6
CCN(CC)c1ccc(NS(=O)(=O)c2ccc(-c3ccc(=O)[nH]n3)o2)c(C)c1 | 1.1 | 2.5 | 3.7 | 4.2 | 0.5 | 3.6
CS(=O)(=O)c1ccc(C(=O)Nc2ccc(-c3nc4ccccc4[nH]3)cc2)cc1 | -71.7 | -1.5 | 32.2* | -3.8 | -2.2 | -28.4
CCOc1ccccc1N1CCN(C(=O)c2ccccc2)CC1 | 4.3 | 0.8 | -2.8 | 5.1 | 15.5 | 0.8
N/C(=N\OC(=O)/C=C/c1ccccc1)c1ccccc1 | 4.9 | -2.2 | -17.6 | 3.6 | 35.6* | 2.9
Cc1cc(C)c(S(=O)(=O)N2CCCC(C(=O)N3CCCC3)C2)c(C)c1 (stereo not drawn) | -4.5 | -0.4 | 0.8 | 0.0 | -12.0 | -5.5
CCCCN(C(=O)/C=C/c1ccc(OCC(C)C)c(OCC)c1)c1c(N)n(CCC)c(=O)[nH]c1=O | 1.7 | 1.6 | -22.4 | -6.2 | 2.9 | 0.7
CN(C)CCCOc1ccc2c(c1)Sc1ccccc1CC2=O | -22.9 | 3.0 | 0.8 | -3.8 | 12.9 | -10.2
c1ccc(CCc2nc(-c3ccccc3)no2)cc1 | 5.5 | 0.8 | -0.3 | -0.9 | -10.9 | -0.4
CCCCCn1c(=O)[nH]c2cc(C(=O)NCCN3C(C)CCCC3C)ccc2c1=O (stereo not drawn) | -108.8 | 0.2 | -7.6 | . | 15.2 | -44.2
O=C(c1ccc2ccccc2c1)N1CCN(c2ccc([N+](=O)[O-])c(N3CCOCC3)c2)CC1 | 6.2 | -1.7 | 17.3* | 7.8 | 6.1 | 2.0
Cc1ccc(SC(C)C(=O)N2CCCC2)cc1 (stereo not drawn) | -2.0 | -0.2 | 12.1* | 4.2 | 4.7 | -2.0
CCCC(=O)Nc1nnc(SCC)s1 | -5.1 | 0.8 | -15.5 | 5.1 | 13.4 | -0.8
